Shown are actives, neighbours in structure and some others; about 11% of the full set was active somewhere.
WT yeast gro inh: growth inhibition of WT yeast, mitochondrial fusion screen; mitochondrial fusion phenotypic screen, WT strain; hit rate 2.1% among 190,000; inhibition, % at 10 µM; AID 1362; in the data active = inhibition above about 58%; tested in S. cerevisiae
G6PDH CS: inhibits Leuconostoc G6PDH, flagging false hits in G6PDH-based assays; inhibition, % at 5 µM; hit rate 0.12% among 200,000; Purified L. mesenteroides G6PDH, diaphorase/resazurin coupled fluorescence, 45 min
L major viab: inhibitors of Leishmania major promastigote growth; Leishmania major promastigotes, resazurin fluorescence viability; inhibition, % at 10 µM; hit rate 9% among 200,000; AID 1063;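 also: promastigotes grown with compound for 44 hours at 28 °C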
Diaph inh CS: inhibits diaphorase or chemically oxidizes, flagging diaphorase assay artifacts; hit rate 0.69% among 190,000; inhibition, % at 20 µM; AID 1217; diaphorase resazurin-to-resorufin fluorescence, NADH, 16 min; bacterial (C. kluyveri) enzyme, not human;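 active = primary screen inhibition at 20 µM above a set limit, cut at about 50% in these data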;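 also: plate controls were DMSO with full reaction for no effect and wells lacking NADH for full effect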
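Assay system: diaphorase enzyme from Clostridium kluyveri. Quantity: enzyme working solution with 0.14 U/mL diaphorase. Schedule: reaction incubation of 16 min at room temperature. Technique: resorufin fluorescence, excitation 544 nm, emission 590 nm. Controls: No-NADH positive control and DMSO neutral control.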
Diaphorase act: activates diaphorase or chemically reduces, flagging diaphorase assay artifacts. activation factor at 20 µM. Diaphorase/resazurin coupled assay, resorufin fluorescence, 16 min; hits give high values; 1 = vehicle wells, 0 = NADH-free wells. hit rate 0.005% among 190,000;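 active = diaphorase activity raised at least twofold by the compound at 20 µM; inactive = activation factor below 2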
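Test system: Clostridium kluyveri diaphorase, purified enzyme. Buffer or medium: 50 mM HEPES pH 7.4 buffer plus MgCl2 and Tween 20. Also added: 0.114 mM NADH and 0.1 mM resazurin, final amounts. Dosing: compound 20 µM once, DMSO 1%. Schedule: 16 min enzyme reaction, ambient temperature. Detection: fluorescence of resorufin, 544 nm excitation, 590 nm emission.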
* = called active by the depositor; . = no result shown; ! = a repeat was not active. Rule as the data show it, unless noted: active = inhibition above about 50%; inactive = the rest.

SMILES | WT yeast gro inh | G6PDH CS | L major viab | Diaph inh CS | Diaphorase act
Cn1nnnc1SCc1ccc([N+](=O)[O-])cc1 | -6 | -15 | 0 | 3 | 1
Cc1cccc(/C=C/C(=O)c2cc(Br)ccc(=O)c2O)c1 | 3 | 2 | 100* | 33 | 0.7
Cc1ccsc1/C=N/n1c(-c2ccncc2)n[nH]c1=S | -4 | 6 | -7 | 27 | 0.7
CCc1ccc(/C=c2\s/c(=C\C(=O)C(C)(C)C)[nH]c2=O)cc1 | -1 | 2 | 39 | 6 | 0.9
CCn1c(=O)c2cc(S(=O)(=O)NC3CCCCC3)ccc2n(CC)c1=O | 16 | -2 | 1 | 18 | 0.8
CCOC(=O)C1CCCN(C(=O)/C=C/c2ccccc2[N+](=O)[O-])C1 (centres undefined) | -15 | 1 | 28 | 4 | 1
COc1ccc(NC(=O)c2cn(CCC#N)nc2-c2cc3ccccc3o2)cc1 | -5 | 2 | -1 | 17 | 0.8
CC(C)(C)c1ccc(NC(=O)CNC2CCCc3ccccc32)cc1 (centres undefined) | 81* | 2 | 2 | 1 | 1
C/C(=N\NC(=O)c1cc2c(s1)CCC(C)C2)c1ccncc1 (centres undefined) | -3 | -6 | 97* | 16 | 0.8
CN(C)S(=O)(=O)c1cccc(C(=O)OCC(=O)Nc2sccc2C#N)c1 | 11 | 8 | -6 | 3 | 1
CCCSC1=C(C#N)C(c2cccs2)C(C(=O)Nc2ccccc2)=C(C)N1 (centres undefined) | 24 | 9 | 89* | 24 | 0.8
COc1cc(/C=C/C(=O)Nc2ccc(C(C)=O)cc2)cc(OC)c1OC | -8 | -1 | 69* | -5 | 1.1
Cc1ccc(S(=O)(=O)N(CC(=O)N=Nc2c(O)[nH]c3ccccc23)c2ccc(C)c(C)c2)cc1 | 22 | -4 | 96* | 28 | 0.7
CCN(CC)C(CNS(=O)(=O)c1ccc(Cl)cc1)c1ccccc1 (centres undefined) | -3 | 10 | 30 | 6 | 0.9
CC(C)(O)C#Cc1ccc(CN2CCCC(CO)(Cc3cccc(Cl)c3)C2)cc1 (centres undefined) | 23 | 18 | 97* | . | .
CCOC(=O)C1(Cc2ccccc2)CCN(Cc2cc(OC)c3c(c2)OCO3)CC1 | 10 | 38 | 91* | 11 | 0.9
O=C1CSC(c2ccc([N+](=O)[O-])cc2)N1CCN1CCCCC1 (centres undefined) | -2 | 10 | 86* | 12 | 0.9
Cc1cccc(N2CCN(C(=O)c3ccc4ncsc4c3)CC2)c1C | 15 | 0 | 61* | 25 | 0.7
Cc1ccccc1CSc1nc2n(n1)C(c1cccs1)C1=C(CCCC1=O)N2 (centres undefined) | -7 | 2 | 58* | 9 | 0.9
CCCCN(CCCC)CCNC(=O)Cc1nc2c(c(=O)[nH]c(=O)n2C)n1C | 67* | 12 | 0 | -4 | 1
COc1ccc(-c2cc(-c3ccc(Br)cc3)nc3ncnn23)cc1OC | 10 | 0 | 19 | 4 | 1
COc1ccccc1-c1nnc(SCc2nc3ccccc3s2)n1C | 20 | 2 | -2 | 11 | 0.9
CCc1nnc(NC(=O)CN2CCC(O)(c3ccccc3OC)CC2)s1 | 6 | 6 | -4 | 25 | 0.7
CC1CCN(C(=O)C2CCN(S(=O)(=O)c3cccc4nsnc34)CC2)CC1 | -12 | -7 | -8 | 7 | 0.9
O=C(NCCCN1CCOCC1)c1ccc(Sc2ccc(Br)cc2)c([N+](=O)[O-])c1 | 0 | -7 | 92* | 23 | 0.8
SMILES | WT yeast gro inh | G6PDH CS | L major viab | Diaph inh CS | Diaphorase act
Cc1cc(NC(=O)Nc2cccc([N+](=O)[O-])c2)no1 | -9 | -1 | 5 | 6 | 0.9
O=[N+]([O-])c1ccc(Cc2nnc(-c3ccccc3Cl)o2)cc1 | 18 | 3 | 17 | 8 | 0.9
CN1C(=O)/C(=C/c2ccc(-c3ccccc3[N+](=O)[O-])o2)SC1=Nc1ccc(Cl)c(C(=O)O)c1 | -4 | 1 | 2 | 44 | 0.6
Cc1cc(C)nc(NC(=O)CSc2ncccn2)n1 | 0 | 8 | -7 | 13 | 0.9
Cc1ccc(OCCCn2ccnc2)cc1C | 44 | 4 | 100* | 3 | 1
COc1cccc(-c2nc3sc4c(c3c(=O)[nH]2)CCCCC4)c1 | 9 | -3 | -8 | -5 | 1.1
NC(=S)Nc1cccc2cccnc12 | -4 | 4 | 89* | -3 | 1
